According to ChEMBL document CHEMBL2177098, “Synthesis and evaluation of novel ¹⁸F labeled 2-pyridinylbenzoxazole and 2-pyridinylbenzothiazole derivatives as ligands for positron emission tomography (PET) imaging of β-amyloid plaques” (J Med Chem, 2012):

How the values were obtained:
[1] = test system: Spleen; test: Drug uptake in ICR mouse spleen at 370 kBq/100 ul, iv at 60 mins by gamma-counting analysis; type: ADME, organism-based; settings: in vivo, 1 h
Outline: (§1)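 Male ICR mice (5 weeks, about 20 g) got 18F tracer in saline (370 KBq per 100 μL) via tail vein; n = 5 per time point, killed at 2, 10, 30, 60 min. Organs weighed and γ-counted; percent dose per gram wet tissue from comparison with diluted injectate aliquots.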

[2] = test system: Bone; test: Drug uptake in ICR mouse bone at 370 kBq/100 ul, iv at 30 mins by gamma-counting analysis; type: ADME, organism-based, Bone element; settings: in vivo, 0.5 h; outline: as §1
[3] = test system: Stomach; test: Drug uptake in ICR mouse stomach assessed per organ at 370 kBq/100 ul, iv at 10 mins by gamma-counting analysis; type: ADME, organism-based; settings: in vivo
Outline: (§2)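 Male ICR mice (5 weeks, about 20 g) got 18F tracer in saline (370 KBq per 100 μL) via tail vein; n = 5 per time point, killed at 2, 10, 30, 60 min. Organs removed and γ-counted against diluted injectate; expressed as % injected dose per organ.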

[4] = test system: Kidney; test: Drug uptake in ICR mouse kidney at 370 kBq/100 ul, iv at 10 mins by gamma-counting analysis; type: ADME, organism-based; settings: in vivo; outline: as §1
[5] = test system: Heart; test: Drug uptake in ICR mouse heart at 370 kBq/100 ul, iv at 10 mins by gamma-counting analysis; type: ADME, organism-based; settings: in vivo; outline: as §1
[6] = test system: Blood; test: Drug uptake in ICR mouse blood at 370 kBq/100 ul, iv at 60 mins by gamma-counting analysis; type: ADME, organism-based; settings: in vivo, 1 h; outline: as §1
[7] = test system: Bone; test: Drug uptake in ICR mouse bone at 370 kBq/100 ul, iv at 60 mins by gamma-counting analysis; type: ADME, organism-based, Bone element; settings: in vivo, 1 h; outline: as §1
[8] = test system: Liver; test: Drug uptake in ICR mouse liver at 370 kBq/100 ul, iv at 10 mins by gamma-counting analysis; type: ADME, organism-based; settings: in vivo; outline: as §1
[9] = test system: Kidney; test: Drug uptake in ICR mouse kidney at 370 kBq/100 ul, iv at 2 mins by gamma-counting analysis; type: ADME, organism-based; settings: in vivo; outline: as §1
[10] = test system: Brain; test: Drug uptake in ICR mouse brain at 370 kBq/100 ul, iv at 10 mins by gamma-counting analysis; type: ADME, organism-based; settings: in vivo; outline: as §1
[11] = test system: Brain; test: Ratio of drug uptake in brain at 2 mins to drug uptake in brain at 60 mins in ICR mouse at 370 KBq/100 ul, iv; type: ADME, organism-based; settings: in vivo
Outline: (§3)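 Normal male ICR mice (5 weeks, about 20 g) received the ¹⁸F tracer in saline (370 KBq per 100 μL) by tail-vein injection. Groups of n = 5 were killed at 2, 10, 30 and 60 min. Organs were removed, weighed and γ-counted against diluted aliquots of the injectate, giving % dose per gram. Stomach and intestine were expressed per organ. The brain ratio is 2 min/60 min uptake. Values are mean ± SD.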

[12] = test system: Lung; test: Drug uptake in ICR mouse lung at 370 kBq/100 ul, iv at 10 mins by gamma-counting analysis; type: ADME, organism-based; settings: in vivo; outline: as §1
[13] = test system: Stomach; test: Drug uptake in ICR mouse stomach assessed per organ at 370 kBq/100 ul, iv at 2 mins by gamma-counting analysis; type: ADME, organism-based; settings: in vivo; outline: as §2
[14] = test system: Blood; test: Drug uptake in ICR mouse blood at 370 kBq/100 ul, iv at 2 mins by gamma-counting analysis; type: ADME, organism-based; settings: in vivo; outline: as §1
[15] = test system: Liver; test: Drug uptake in ICR mouse liver at 370 kBq/100 ul, iv at 60 mins by gamma-counting analysis; type: ADME, organism-based; settings: in vivo, 1 h; outline: as §1
[16] = test system: Blood; test: Drug uptake in ICR mouse blood at 370 kBq/100 ul, iv at 30 mins by gamma-counting analysis; type: ADME, organism-based; settings: in vivo, 0.5 h; outline: as §1
[17] = test system: Spleen; test: Drug uptake in ICR mouse spleen at 370 kBq/100 ul, iv at 10 mins by gamma-counting analysis; type: ADME, organism-based; settings: in vivo; outline: as §1
[18] = test system: Stomach; test: Drug uptake in ICR mouse stomach assessed per organ at 370 kBq/100 ul, iv at 30 mins by gamma-counting analysis; type: ADME, organism-based; settings: in vivo, 0.5 h; outline: as §2
[19] = test system: Heart; test: Drug uptake in ICR mouse heart at 370 kBq/100 ul, iv at 60 mins by gamma-counting analysis; type: ADME, organism-based; settings: in vivo, 1 h; outline: as §1
[20] = test system: Lung; test: Drug uptake in ICR mouse lung at 370 kBq/100 ul, iv at 2 mins by gamma-counting analysis; type: ADME, organism-based; settings: in vivo; outline: as §1
[21] = test system: Heart; test: Drug uptake in ICR mouse heart at 370 kBq/100 ul, iv at 2 mins by gamma-counting analysis; type: ADME, organism-based; settings: in vivo; outline: as §1
[22] = test system: Brain; test: Drug uptake in ICR mouse brain at 370 kBq/100 ul, iv at 30 mins by gamma-counting analysis; type: ADME, organism-based; settings: in vivo, 0.5 h; outline: as §1
[23] = test system: Bone; test: Drug uptake in ICR mouse bone at 370 kBq/100 ul, iv at 2 mins by gamma-counting analysis; type: ADME, organism-based, Bone element; settings: in vivo; outline: as §1
[24] = test system: Intestine; test: Drug uptake in ICR mouse intestine assessed per organ at 370 kBq/100 ul, iv at 30 mins by gamma-counting analysis; type: ADME, organism-based; settings: in vivo, 0.5 h; outline: as §2
[25] = test system: Spleen; test: Drug uptake in ICR mouse spleen at 370 kBq/100 ul, iv at 30 mins by gamma-counting analysis; type: ADME, organism-based; settings: in vivo, 0.5 h; outline: as §1
[26] = test system: Kidney; test: Drug uptake in ICR mouse kidney at 370 kBq/100 ul, iv at 30 mins by gamma-counting analysis; type: ADME, organism-based; settings: in vivo, 0.5 h; outline: as §1
[27] = test system: Liver; test: Drug uptake in ICR mouse liver at 370 kBq/100 ul, iv at 30 mins by gamma-counting analysis; type: ADME, organism-based; settings: in vivo, 0.5 h; outline: as §1
[28] = test system: Brain; test: Drug uptake in wild type C57BL6 mouse brain at 370 KBq/100 ul after 1 hr by autoradiographic analysis; type: ADME, tissue-based; settings: in vitro
Outline: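 Paraffin brain sections from 12-month-old male control C57BL6 mice were deparaffinized through xylene and graded ethanol, then held in PBS (0.2 M, pH 7.4) for 30 min. They were incubated with the ¹⁸F tracer (370 KBq per 100 μL) for 1 h at room temperature. Sections were washed in 40% EtOH, rinsed with water for 1 min, dried, and exposed to a phosphor plate for 2 h. The same sections were then stained with thioflavin S.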

[29] = Displacement of [125I]-IMPY from amyloid beta (1 to 42) fibrils after 2 hrs by gamma-counting analysis
Outline: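 Competition binding with aggregated Aβ1-42 fibrils and [125I]IMPY (60000−100000 cpm/100 μL) in 0.05% BSA (1 mL total); inhibitors 10⁻⁴−10^−8.5 M in ethanol. Incubated 37 °C for 2 h, then GF/B vacuum filtration with PBS (0.02 M, pH 7.4) washes and γ counting. Three repeats; IC50 converted to Ki by Cheng−Prusoff.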

[30] = test system: Lung; test: Drug uptake in ICR mouse lung at 370 kBq/100 ul, iv at 30 mins by gamma-counting analysis; type: ADME, organism-based; settings: in vivo, 0.5 h; outline: as §1
[31] = test system: Heart; test: Drug uptake in ICR mouse heart at 370 kBq/100 ul, iv at 30 mins by gamma-counting analysis; type: ADME, organism-based; settings: in vivo, 0.5 h; outline: as §1
[32] = test system: Spleen; test: Drug uptake in ICR mouse spleen at 370 kBq/100 ul, iv at 2 mins by gamma-counting analysis; type: ADME, organism-based; settings: in vivo; outline: as §1
[33] = test system: Brain; test: Drug uptake in healthy human brain at 370 KBq/100 ul after 1 hr by autoradiographic analysis; type: ADME, tissue-based; settings: in vitro
[34] = test system: Kidney; test: Drug uptake in ICR mouse kidney at 370 kBq/100 ul, iv at 60 mins by gamma-counting analysis; type: ADME, organism-based; settings: in vivo, 1 h; outline: as §1
[35] = test system: Stomach; test: Drug uptake in ICR mouse stomach assessed per organ at 370 kBq/100 ul, iv at 60 mins by gamma-counting analysis; type: ADME, organism-based; settings: in vivo, 1 h; outline: as §3
[36] = test system: Liver; test: Drug uptake in ICR mouse liver at 370 kBq/100 ul, iv at 2 mins by gamma-counting analysis; type: ADME, organism-based; settings: in vivo; outline: as §1
[37] = test system: Brain; test: Drug uptake in ICR mouse brain at 370 kBq/100 ul, iv at 2 mins by gamma-counting analysis; type: ADME, organism-based; settings: in vivo; outline: as §1
[38] = test system: Intestine; test: Drug uptake in ICR mouse intestine assessed per organ at 370 kBq/100 ul, iv at 10 mins by gamma-counting analysis; type: ADME, organism-based; settings: in vivo; outline: as §2
[39] = n-Octanol-PBS buffer partition coefficient, log D of the compound at 1.5 MBq after 3 mins at pH 7.4; type: physicochemical
Outline: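 The tracer was partitioned between n-octanol and PBS by vortexing for 3 min at room temperature, then centrifuged for 5 min at 3000 rpm. Samples of the octanol (50 μL) and aqueous (500 μL) layers were counted. log D is the log of the octanol/PBS counts-per-gram ratio. The octanol layer was repartitioned until values were consistent. Measured in triplicate and repeated three times.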

[40] = test system: Intestine; test: Drug uptake in ICR mouse intestine assessed per organ at 370 kBq/100 ul, iv at 60 mins by gamma-counting analysis; type: ADME, organism-based; settings: in vivo, 1 h; outline: as §2
[41] = test system: Blood; test: Drug uptake in ICR mouse blood at 370 kBq/100 ul, iv at 10 mins by gamma-counting analysis; type: ADME, organism-based; settings: in vivo; outline: as §1
[42] = test system: Bone; test: Drug uptake in ICR mouse bone at 370 kBq/100 ul, iv at 10 mins by gamma-counting analysis; type: ADME, organism-based, Bone element; settings: in vivo; outline: as §1
[43] = test system: Intestine; test: Drug uptake in ICR mouse intestine assessed per organ at 370 kBq/100 ul, iv at 2 mins by gamma-counting analysis; type: ADME, organism-based; settings: in vivo; outline: as §2
[44] = test system: Brain; test: Drug uptake in ICR mouse brain at 370 kBq/100 ul, iv at 60 mins by gamma-counting analysis; type: ADME, organism-based; settings: in vivo, 1 h; outline: as §1
[45] = test system: Lung; test: Drug uptake in ICR mouse lung at 370 kBq/100 ul, iv at 60 mins by gamma-counting analysis; type: ADME, organism-based; settings: in vivo, 1 h; outline: as §1

Compound `CNc1ccc(-c2nc3ccc(OCCOCCOCC[18F])cc3s2)cn1` has a Drug uptake [1] of 1.49 % ID/g, a Drug uptake [2] of 1.33 % ID/g and a Drug uptake [3] of 9.44 %ID. It also gave a Drug uptake [4] of 4.04 % ID/g, a Drug uptake [5] of 2.16 % ID/g and a Drug uptake [6] of 2.94 % ID/g. It also gave a Drug uptake [7] of 1.42 % ID/g, a Drug uptake [8] of 9.38 % ID/g and a Drug uptake [9] of 6.02 % ID/g. The Drug uptake [10] was 1.63 % ID/g, the Ratio [11] was 1.77 and the Drug uptake [12] was 3.36 % ID/g. The Drug uptake [13] was 2.96 %ID, the Drug uptake [14] was 6.92 % ID/g and the Drug uptake [15] was 4.12 % ID/g. It also gave a Drug uptake [16] of 3.49 % ID/g, a Drug uptake [17] of 2.05 % ID/g and a Drug uptake [18] of 11.46 %ID. It also gave a Drug uptake [19] of 1.85 % ID/g, a Drug uptake [20] of 5.53 % ID/g and a Drug uptake [21] of 3.53 % ID/g. The Drug uptake [22] was 1.31 % ID/g, the Drug uptake [23] was 1.19 % ID/g and the Drug uptake [24] was 21.68 %ID. It also gave a Drug uptake [25] of 1.74 % ID/g, a Drug uptake [26] of 3.12 % ID/g and a Drug uptake [27] of 8.16 % ID/g. The Drug uptake [28] was “Not Active”, the Ki [29] was 9.3 nM and the Drug uptake [30] was 3.11 % ID/g. The Drug uptake [31] was 1.96 % ID/g, the Drug uptake [32] was 2.68 % ID/g and the Drug uptake [33] was “Not Active”. The Drug uptake [34] was 2.66 % ID/g, the Drug uptake [35] was 8.78 %ID and the Drug uptake [36] was 15.22 % ID/g. The Drug uptake [37] was 2.23 % ID/g, the Drug uptake [38] was 10.06 %ID and the logD at 0.05 h [39] was 2.85. It also gave a Drug uptake [40] of 18.6 %ID, a Drug uptake [41] of 4.25 % ID/g and a Drug uptake [42] of 0.86 % ID/g. The Drug uptake [43] was 5.69 %ID, the Drug uptake [44] was 1.26 % ID/g and the Drug uptake [45] was 1.93 % ID/g.
